Paper PMC3759693 (Genes & Development, 2013)
Blank lines part the entries; values can stand above or below the compound they belong to.

How the values were obtained:
[1] = system: recruitment of NBS1 R28A mutant to DNA damage sites; assay: Laser microirradiation, relocation of NBS1 R28A-GFP in MEFs; format: cell-based, mouse; settings: wild-type MEFs
Summary of the method: (§1)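 U2OS cells or MEFs (wild-type or knockout) on glass-bottomed dishes expressed GFP-fused proteins or mutants. Microirradiation used an equal laser pulse energy and exposure time for every cell, with live imaging. Where used, 100 nM olaparib, 10 μM GLTN or 10 μM wortmannin was added 1 h before irradiation. GFP intensity at the laser line was quantified; normalized curves from 50 cells over three experiments were averaged, ± SD.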

[2] = system: PARG-dependent PAR hydrolysis; assay: PAR at DNA damage sites after laser microirradiation; format: cell-based; settings: 10 μM GLTN; Supplemental Fig. 7C
[3] = system: recruitment of PNKP to DNA damage sites; assay: Laser microirradiation, relocation of PNKP; format: cell-based
Summary of the method: as §1

[4] = system: in vivo interaction between PAR and PNKP, APTX, Ligase4, XRCC1, NBS1; assay: Co-IP of PAR with FHA/BRCT domain-containing proteins after IR; format: cell-based; settings: olaparib pretreatment
Summary of the method: (§2)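 U2OS cells were given 137Cs IR (10 Gy or indicated doses) and lysed at indicated times. Where used, 100 nM olaparib was added 1 h […]. Lysis on ice in NETN-100 (20 mM Tris-HCl pH 8.0, 100 mM NaCl, 1 mM EDTA, 0.5% NP-40). Soluble fractions were immunoprecipitated and western blotted with the indicated antibodies (e.g., anti-PAR, pATM, pCHK2, pSQpTQ). Triplicates.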

[5] = system: recruitment of XRCC1 to DNA damage sites; assay: Laser microirradiation, relocation of XRCC1; format: cell-based; settings: olaparib treatment; Supplemental Fig. 10C
Summary of the method: as §1

[6] = system: recruitment of DNA Ligase4 to DNA damage sites; assay: Laser microirradiation, relocation of Ligase4; format: cell-based; settings: olaparib treatment; Supplemental Fig. 10B
Summary of the method: as §1

[7] = system: early phosphorylation of 53BP1; assay: IP/Western blot of 53BP1 phosphorylation after IR; format: cell-based; settings: cells pretreated with olaparib, then irradiated
Summary of the method: as §2

[8] = system: early DNA damage repair in U2OS cells; assay: Neutral comet assay; format: cell-based; settings: 4 Gy IR, olaparib treatment
early activation of ATM = assay: Western blot of pATM; format: cell-based; settings: after IR, cells pretreated with olaparib
Summary of the method: as §2

G2/M checkpoint = assay: G2/M checkpoints assay, phospho-histone H3 flow cytometry; format: cell-based; settings: olaparib treatment
Summary of the method: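 Stable cells expressing siRNA-resistant Flag-tagged wild-type NBS1 were pretreated with or without olaparib, then given 0 or 2 Gy IR with 1 h recovery. Cells fixed in 70% ethanol and stained with rabbit anti-phospho-histone H3 (Ser10) plus FITC anti-rabbit secondary. RNase A treatment and propidium iodide staining followed. pH3-positive fraction measured by flow cytometry.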

[9] = system: wild-type or H2AX−/− MEFs; assay: Colony formation assay after IR; format: cell-based, mouse; settings: 100 nM olaparib, low dose of IR
Summary of the method: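 500 wild-type or H2AX−/− MEFs seeded per well, then given graded 137Cs IR doses with or without 100 nM olaparib present in the medium throughout culture. After 7 d, cells fixed and crystal violet-stained; colonies of >50 cells counted. Triplicates, mean ± SD, Student's t-test.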

[10] = system: recruitment of NBS1 to DNA damage sites; assay: Laser microirradiation, relocation of NBS1-GFP in MEFs; format: cell-based, mouse; settings: 100 nM olaparib 1 h before laser microirradiation
Summary of the method: as §1

[11] = system: recruitment of NBS1 to DNA damage sites; assay: Laser microirradiation, relocation of NBS1-GFP in U2OS cells; format: cell-based; settings: 10 μM wortmannin 1 h before laser microirradiation
Summary of the method: as §1

BRCT domain of MDC1 = target: T1, BRCT domain of MDC1 (Homo sapiens, UniProt Q14676); assay: Affinity of MDC1 BRCT domain with PAR; format: binding
T1 sequence (Q14676 1891-2089 limits assumed): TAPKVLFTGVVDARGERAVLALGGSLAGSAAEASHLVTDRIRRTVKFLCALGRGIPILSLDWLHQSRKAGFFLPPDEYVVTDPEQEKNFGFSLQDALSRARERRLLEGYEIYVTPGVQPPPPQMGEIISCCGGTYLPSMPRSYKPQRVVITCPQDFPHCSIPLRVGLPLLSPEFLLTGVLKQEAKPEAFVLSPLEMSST
Summary of the method: (§3)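 Recombinant domains expressed in E. coli, or by baculovirus for NBS1 FHA+BRCT (C-terminal GST), and purified. ITC at 16°C: protein at 20∼60 μM final in 10 mM Na2HPO4 (pH 7.5), 100 mM NaCl. Syringe ligand (PAR, ADP-ribose or iso-ADP-ribose) at 150∼750 μM final in the same buffer, with PAR counted as ADP-ribose units. 0.4 μL preinjection, then 19 × 2 μL injections at 120 sec, 1000 rpm. Isotherms integrated and fitted.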

FHA domain of CHK2 = FHA domain of CHK2 (Homo sapiens, UniProt O96017); assay: Interaction with CHK2 FHA domain; format: binding; settings: Supplemental Fig. 3
Summary of the method: as §3

[12] = target: XRCC1 (amino acids 379–400) peptide (Homo sapiens, UniProt P18887); assay: Dot blot, pull-down or ITC with XRCC1 peptide; format: binding; settings: pull-down, or ITC assay, data not shown
FHA domain of RNF8 = target: T2, FHA domain of RNF8 (Homo sapiens, UniProt O76064); assay: Interaction with RNF8 FHA domain; format: binding; settings: Supplemental Fig. 3
T2 sequence (O76064 38-92 limits assumed): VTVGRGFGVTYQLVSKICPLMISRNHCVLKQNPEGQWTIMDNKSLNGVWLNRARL
Summary of the method: as §3

BRCT domain of BRCA1 = BRCT domain of BRCA1 (Homo sapiens, UniProt P38398); assay: Affinity of BRCA1 BRCT domain with PAR; format: binding
Summary of the method: as §3

XRCC1 (amino acids 379–400) peptide, sequence (P18887 379-400 limits assumed): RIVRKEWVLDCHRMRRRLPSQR
FHA domain of CHK2, sequence (O96017 113-175 limits assumed): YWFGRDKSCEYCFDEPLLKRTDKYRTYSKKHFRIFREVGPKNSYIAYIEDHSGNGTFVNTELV
BRCT domain of BRCA1, sequence (P38398 1646-1859 limits assumed): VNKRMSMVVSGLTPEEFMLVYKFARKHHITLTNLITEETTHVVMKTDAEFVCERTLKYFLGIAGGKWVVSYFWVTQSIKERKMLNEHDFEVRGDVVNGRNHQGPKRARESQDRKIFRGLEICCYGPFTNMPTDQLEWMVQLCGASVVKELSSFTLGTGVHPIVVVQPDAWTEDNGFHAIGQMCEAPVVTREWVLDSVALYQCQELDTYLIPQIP

Compound: O=C(OC[C@H]1O[C@@H](OC(=O)c2cc(O)c(O)c(OC(=O)c3cc(O)c(O)c(O)c3)c2)[C@H](OC(=O)c2cc(O)c(O)c(OC(=O)c3cc(O)c(O)c(O)c3)c2)[C@@H](OC(=O)c2cc(O)c(O)c(OC(=O)c3cc(O)c(O)c(O)c3)c2)[C@@H]1OC(=O)c1cc(O)c(O)c(OC(=O)c2cc(O)c(O)c(O)c2)c1)c1cc(O)c(O)c(OC(=O)c2cc(O)c(O)c(O)c2)c1 [GLTN, gallotannin]
retention of NBS1 R28A mutant at DNA damage sites ([1]; GLTN treatment): stabilized NBS1 at DNA damage sites
half-life of PAR at DNA damage sites [2]: significantly prolonged

Compound: O=C(c1cc(Cc2n[nH]c(=O)c3ccccc23)ccc1F)N1CCN(C(=O)C2CC2)CC1 [olaparib]
recruitment of NBS1 R28A mutant to DNA damage sites ([1]; olaparib treatment): abolished the recruitment of NBS1
early recruitment of PNKP to DNA damage sites ([3]; olaparib treatment, Supplemental Fig. 9A): impaired the early recruitment
in vivo interaction of FHA/BRCT domain-containing proteins with PAR [4]: no longer interacted with PAR in vivo
fast recruitment of XRCC1 to DNA damage sites [5]: abolished fast recruitment
early recruitment of DNA Ligase4 to DNA damage sites [6]: impaired the early recruitment
early phosphorylation of 53BP1 [7]: clearly suppressed
DNA damage repair (comet assay tail moment) [8]: significantly impaired
early activation of ATM (early activation of ATM): impaired
arrest at the G2/M boundary after IR (G2/M checkpoint): could not be fully arrested at the G2/M boundary
sensitivity to IR-induced DNA damage (colony formation) ([9]; H2AX−/− MEFs): hypersensitive
sensitivity to IR-induced DNA damage (colony formation) ([9]; wild-type MEFs): could still be resistant
recruitment of NBS1 to DNA damage sites ([10]; H2AX−/− cells): abolished both the fast recruitment and slow accumulation of NBS1
relocation of NBS1 to DNA damage sites ([10]; MDC1−/− cells): abolished the relocation of NBS1
recruitment of NBS1 to DNA damage sites ([10]; wild-type MEFs): abolished the early recruitment of NBS1

Compound: COC[C@H]1OC(=O)c2coc3c2[C@@]1(C)C1=C(C3=O)[C@@H]2CCC(=O)[C@@]2(C)C[C@H]1OC(C)=O [wortmannin]
retention of PNKP at DNA damage sites ([3]; wortmannin treatment, Supplemental Fig. 9D): significantly impaired
recruitment of NBS1 to DNA damage sites [11]: could still be recruited

affinity with PAR (BRCT domain of MDC1): do not have the affinity
interaction with the FHA domain (FHA domain of CHK2): failed to interact
binding between the peptide and PAR [12]: did not detect any binding
interaction with the FHA domain (FHA domain of RNF8): failed to interact
affinity with PAR (BRCT domain of BRCA1): do not have the affinity
Compound: poly(ADP-ribose) [PAR]
